Laboratory results: ChEMBL document CHEMBL1146446, “Cytotoxic and antiplatelet aggregation principles from Aglaia elliptifolia” (J Nat Prod, 1997)
Converted amounts (≈) assume the structure as drawn.

What was measured:
[1] = Antiplatelet aggregation activity against ADP-induced rabbit platelet assessed as platelet aggregation at 100 ug/mL relative to control; format: functional, Oryctolagus cuniculus
Method in brief: (§1)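 Blood from rabbit marginal ear vein was mixed with EDTA to a final 6 mM. It was spun at 90g for 10 min at room temperature to give platelet-rich plasma, then at 500g for 10 min. Platelets were preincubated with sample or 0.5% DMSO for 1 min at 37 °C, then triggered with ADP, arachidonic acid, collagen (10 µg/mL) or PAF (2 ng/mL). Mean ± S.D.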

[2] = Antiplatelet aggregation activity against arachidonic acid-induced rabbit platelet assessed as platelet aggregation at 100 ug/mL relative to control; format: functional, Oryctolagus cuniculus; method in brief: as §1
[3] = Antiplatelet aggregation activity against platelet activating factor-induced rabbit platelet assessed as platelet aggregation at 100 ug/mL relative to control; format: functional, Oryctolagus cuniculus; method in brief: as §1
[4] = Antiplatelet aggregation activity against collagen-induced rabbit platelet assessed as platelet aggregation at 100 ug/mL relative to control; format: functional, Oryctolagus cuniculus; method in brief: as §1
KB = assay: Cytotoxicity against human KB cells; format: functional, cell-based
A549 = assay: Cytotoxicity against human A549 cells; format: functional, cell-based
HCT-8 = assay: Cytotoxicity against human HCT8 cells; format: functional, cell-based
P388 [5] = assay: Cytotoxicity against mouse P388 cells; format: functional, cell-based
RPMI-7951 = assay: Cytotoxicity against human RPMI7951 cells; format: functional, cell-based
TE-671 = assay: Cytotoxicity against human TE671 cells; format: functional, cell-based
P388 [6] = assay: In vivo cytotoxic activity against mouse P388 cells at 1 mg/kg relative to control; format: functional

| SMILES | Activity [1] [%] | Activity [2] [%] | Activity [3] [%] | Activity [4] [%] | IC50 (KB) [ng/mL] | IC50 (A549) [ng/mL] | IC50 (HCT-8) [ng/mL] | IC50 (P388 [5]) [ng/mL] | IC50 (RPMI-7951) [ng/mL] | IC50 (TE-671) [ng/mL] | T/C (P388 [6]) [%] |
| --- | --- | --- | --- | --- | --- | --- | --- | --- | --- | --- | --- |
| COC(=O)[C@H]1[C@@H](O)[C@@]2(O)c3c(OC)cc(OC)cc3O[C@@]2(c2ccc(OC)cc2)[C@@H]1c1ccccc1 [AGLAFOLIN] | 85.2 | 0 | 0 | 88.6 | 1 (≈ 0.00203 µM) | 1 (≈ 0.00203 µM) | 5 (≈ 0.0102 µM) | 2 (≈ 0.00406 µM) | 1 (≈ 0.00203 µM) | 1 (≈ 0.00203 µM) |  |
| COc1cccc2c1C(=O)c1c(O)c3c(c(O)c1C2=O)C[C@@](O)(C(=O)CO)C[C@@H]3O[C@H]1C[C@H](N)[C@H](O)[C@H](C)O1.Cl [DOXORUBICIN HYDROCHLORIDE] |  |  |  |  |  | 150 | 300 |  |  |  |  |
| COc1cc2ccc(=O)oc2cc1O [SCOPOLETIN] | 65.3 | 79.2 | 90.5 | 79.2 | 4000 (≈ 20.8 µM) |  |  |  |  |  |  |
| CC[C@]1(O)C[C@@H]2CN(CCc3c([nH]c4ccccc34)[C@@](C(=O)OC)(c3cc4c(cc3OC)N(C)[C@H]3[C@@](O)(C(=O)OC)[C@H](OC(C)=O)[C@]5(CC)C=CCN6CC[C@]43[C@@H]65)C2)C1.O=S(=O)(O)O [VINBLASTINE SULFATE] |  |  |  |  |  | 2 | 5 |  |  |  |  |
| COc1cc([C@@H]2c3cc4c(cc3[C@@H](O[C@@H]3O[C@@H]5CO[C@@H](C)O[C@H]5[C@H](O)[C@H]3O)[C@H]3COC(=O)[C@H]23)OCO4)cc(OC)c1O [ETOPOSIDE] |  |  |  |  | 120 (≈ 0.204 µM) |  |  | 2620 (≈ 4.45 µM) |  |  |  |
| COc1ccc([C@@]23Oc4cc(OC)cc(OC)c4[C@]2(O)[C@H](O)[C@H](C(=O)N(C)C)[C@H]3c2ccccc2)cc1 [ROCAGLAMIDE] | 77.6 | 90.5 | 85.5 | 83.8 | 6 (≈ 0.0119 µM) | 6 (≈ 0.0119 µM) | 7 (≈ 0.0138 µM) | 5 (≈ 0.00989 µM) | 2 (≈ 0.00396 µM) | 6 (≈ 0.0119 µM) | 156 |
